Efflux pump inh: inhibitors of Candida efflux pumps in yeast, primary screen, S. cerevisiae, Nile Red, multiplex; S. cerevisiae Candida pump triplex; inhibition, % at 10 µM; actives 0.44% (n = 330,000);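 active = plate passing quality check with inhibition over a set limit, or well fluorescence over plate mean plus 4 SD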;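 also: Nile Red retained in pooled yeast measured as flow cytometry median fluorescence; higher means more Nile Red kept so more efflux inhibition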
MEKK2wt PB1 HTS: modulators of MEK5 binding to wildtype MEKK2, primary screen, biochemical, multiplex bead flow cytometry, Alexa488-MEK5; binding response (% of control), % at 10 µM; actives 1.1% (n = 290,000); Alexa488-MEK5 binding to MEKK2 WT; actives lie on both sides; in the data active = binding response below about 67% or above about 130%
MEKK3 PB1 HTS: modulators of MEKK3-MEK5 PB1 binding, primary screen, biochemical, wildtype MEKK3, multiplex bead flow cytometry, Alexa488-MEK5 | bead-based flow cytometry, Alexa488-MEK5 binding to MEKK3; actives lie on both sides; 0 = blocked by unlabeled MEK5, 100 = vehicle | binding response (% of control), % at 10 µM | actives 1.4% (n = 290,000) | AID 1529, 2009;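 active = binding response more than 3 SD above or below the average of its plate-row segment, actives on both sides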;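 also: Alexa488 bead fluorescence after subtracting the streptavidin-only scavenger bead signal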
ABCB1 block: ABCB1 efflux pump inhibitors, primary screen, cell-based, multiplex, flow cytometry, ABCG2 counter-screen. inhibition, % at 6.6 µM. CCRF-Adr cells, JC-1 efflux. actives 0.067% (n = 190,000). AID 1326, 2008; in the data active = inhibition above about 40%;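 also: higher value means more JC-1 retained so stronger ABCB1 efflux block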
MEKK2mut PB1 HTS: MEK5 binding signal on mutant MEKK2 PB1, primary screen, biochemical, multiplex bead flow cytometry, Alexa488-MEK5; actives 0.35% (n = 290,000); Alexa488-MEK5 binding to MEKK2 mutant; percent response, % at 10 µM; in the data active = percent response above about 24%, passing the limit was not always enough
ABCG2 block: ABCG2 efflux pump inhibitors, primary screen, multiplex with ABCB1, IgMXP3 cells, flow cytometry | Broad substrate specificity ATP-binding cassette transporter ABCG2 (Homo sapiens), Q9UNQ0 | AID 1325, 2008 | actives 0.1% (n = 190,000) | inhibition, % at 6.6 µM | JC-1 efflux;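 active = inhibition above 80%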
Target sequence (Q9UNQ0 whole entry, looked up): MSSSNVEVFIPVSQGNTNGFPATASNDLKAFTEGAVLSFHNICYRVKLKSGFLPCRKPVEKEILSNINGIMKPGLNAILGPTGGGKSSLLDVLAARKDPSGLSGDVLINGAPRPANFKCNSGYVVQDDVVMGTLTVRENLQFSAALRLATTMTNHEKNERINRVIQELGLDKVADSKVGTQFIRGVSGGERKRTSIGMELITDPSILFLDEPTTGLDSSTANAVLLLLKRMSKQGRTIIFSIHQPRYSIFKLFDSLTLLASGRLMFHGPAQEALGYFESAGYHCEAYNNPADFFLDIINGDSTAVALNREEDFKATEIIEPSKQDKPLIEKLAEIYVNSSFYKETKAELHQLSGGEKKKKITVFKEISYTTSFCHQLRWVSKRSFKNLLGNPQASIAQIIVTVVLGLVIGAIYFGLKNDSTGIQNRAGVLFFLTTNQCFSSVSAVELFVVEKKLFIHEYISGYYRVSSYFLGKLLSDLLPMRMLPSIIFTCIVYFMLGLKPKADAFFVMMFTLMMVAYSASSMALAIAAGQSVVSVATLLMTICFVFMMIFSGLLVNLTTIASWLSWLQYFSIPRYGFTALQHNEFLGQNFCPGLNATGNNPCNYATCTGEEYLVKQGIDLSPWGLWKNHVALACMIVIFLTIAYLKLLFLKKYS
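Test system: ABCG2 IgMXP3 and barcoded ABCB1 CCRF-Adr cell mix; Schedule: cells with compound and JC-1, 10 min at 25 °C, rotating, no wash; Technique: flow cytometry of retained JC-1 fluorescence; Measure: % inhibition of efflux relative to nicardipine and DMSO; Controls: nicardipine high and DMSO low controls.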
MEKK2wt confirm: modulators of MEK5 binding to wildtype MEKK2, confirmation, biochemical, single concentration, multiplex bead flow cytometry. shares compounds with MEKK3 PB1 HTS. Alexa488-MEK5 binding to MEKK2 WT; actives lie on both sides. binding response (% of control), % at 10 µM. actives 2.4% (n = 5,900); in the data active = binding response below about 16% or above about 210%; inactive = in between
MEKK2mut confirm: mutant MEKK2 PB1-MEK5 binding signal retest – biochemical, single concentration, multiplex bead flow cytometry, confirmation. actives 2% (n = 5,900). shares compounds with MEKK3 PB1 HTS. Alexa488-MEK5 binding to MEKK2 mutant. percent response, % at 10 µM; in the data active = percent response mostly above about 71%, no sharp cut-off; inactive = mostly below about 38%;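 also: higher means compound restores mutant binding toward wildtype level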
MEKK3-MEK5 inh: MEKK3 wild-type PB1 binding to MEK5, inhibitors, confirmation, biochemical, bead multiplex flow cytometry, single concentration, wildtype. shares compounds with MEKK3 PB1 HTS. Alexa488-MEK5 binding to MEKK3; active compounds read low. binding response (% of control), % at 10 µM. actives 1.8% (n = 5,900). AID 1894, 2009;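 active = binding response below 72% of control, or above a set upper limit, though filed actives all read lower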;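 also: lower values mean stronger disruption of MEK5 binding to MEKK3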
Numbers stand for hits; – = inactive; · = no result given; [ ] = dose if it differs, or a comment. Sampled rows, rich in hits. Any-hit rate of the full collection: about 2.5%.

SMILES	Efflux pump inh	MEKK2wt PB1 HTS	MEKK3 PB1 HTS	ABCB1 block	MEKK2mut PB1 HTS	ABCG2 block	MEKK2wt confirm	MEKK2mut confirm	MEKK3-MEK5 inh
COc1ccc(NC(=O)c2cc(S(=O)(=O)N3CCCCC3)c[nH]2)cc1Cl	–	–	–	·	–	·	·	·	·
CCC(C)(C)NC(=O)C(c1ccccn1)N(C(=O)c1csnn1)c1ccc(C)cc1 (centres undefined)	–	–	–	–	–	–	·	·	·
Cc1[nH]c2ccccc2c1N=Nc1cccc(C(=O)O)c1	–	–	68.0[inhibitor]	–	–	–	–	–	–
COc1ccc(C(=O)SC2=NCCS2)cc1	–	-11[inhibitor]	-2.0[inhibitor]	–	–	–	–	–	–
Cc1[nH]c2ccccc2c1/C=N/NC(=S)NC(C)C	–	18	–	–	144	–	–	–	–
CCOC(=O)CNC(=S)N1CCn2c(nc3ccccc32)C1	–	–	–	–	–	–	·	·	·
COc1nc(Nc2ccccc2F)nc(OC)n1	–	–	–	·	25.0	·	–	–	–
C#CC(C)(CC)NC(=O)c1cc2cccc(CC=C)c2oc1=O (centres undefined)	–	–	–	–	–	–	·	·	·
COc1ccc(NC(=S)N2c3ccccc3CC2C)cc1OC (centres undefined)	–	–	74.0[inhibitor]	–	–	–	–	–	–
O=C(Nc1cccc(Cl)c1)c1cccc(Oc2ccc([N+](=O)[O-])cc2Cl)c1	–	17[inhibitor]	–	–	–	–	–	–	–
CC(OC(=O)CN1C(=O)NC2(CCCC2)C1=O)C(=O)c1ccccc1 (centres undefined)	–	·	·	·	·	·	·	·	·
CCOC(=O)C(=O)N/N=C/c1ccc(F)cc1	–	–	–	·	–	·	·	·	·
Cc1cc(C)c(C)c(S(=O)(=O)N2CCN(C(=O)CNC(=O)c3ccco3)CC2)c1C	–	·	·	·	·	·	·	·	·
CC[C@@H](C)[C@H](CN[C@H](CNC)C(C)C)NC[C@@H](C)c1ccc(CC(C)C)cc1	–	185.0	–	·	–	·	–	71.0	–
O=C(NNC(=O)C1CC2CCC1C2)c1sc2ccccc2c1Cl (centres undefined)	–	–	149	–	–	–	–	–	–
Cc1ccc(NC(=O)C2C3CCC(O3)C2C(=O)O)cc1Cl (centres undefined)	–	3.0[inhibitor]	2.0[inhibitor]	·	–	·	–	–	–
CC(C)C(=O)NS(=O)(=O)c1ccc(NS(C)(=O)=O)cc1	–	–	–	·	–	·	·	·	·
COc1ccc(NC(=O)Nc2cccc3c2O[C@H](CN(C)C(=O)Nc2ccccc2)[C@@H](C)CN([C@H](C)CO)C3=O)cc1	–	·	·	·	·	·	·	·	·
CC(=O)c1cccc(CN2CCC(C(=O)Nc3ccc(Oc4cccnc4)cc3)CC2)c1	–	–	–	·	–	·	·	·	·

High-throughput results deposited in PubChem by NMMLSC.
